Bioassay records from PubChem.
Rows were chosen to be rich in hits. Some 2.2% of all compounds tested hit in one or more screens of this group.
C2C12 statin – suppressors of statin myotoxicity in C2C12 myotubes, primary screen, cell-based, single point, plate reader; C2C12 myotubes + simvastatin, ATP luminescence, 48 h; scaled: DMSO 0, geranylgeraniol control 100; 330,000 tested, 0.78% active; AID 602340, 2012; rescue of ATP level, % at 7.49 µM;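 active = mean ATP rescue above about 67%, or every replicate alone reaching that limit, limit read from the data, passing the limit was not always enough; inconclusive = no clear call, values can overlap the other calls; inactive = mean under the limit and some replicate under it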;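 also: myotubes were challenged with 10 µM simvastatin during compound exposure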
DENV2 CPE rescue – inhibitors of DENV2 cytopathic effect, primary screen, cell-based, plate reader, single concentration. 350,000 tested, 1.7% active. CPE inhibition, % at 9.99 µM. DENV2-infected cells, cytopathic effect rescue. AID 651640, 2012; in the data active = CPE inhibition above about 20%, passing the limit was not always enough; inconclusive = no clear call, values can overlap the other calls; tested in BHK-21 cells;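 also: 0% = median of neutral control wells and 100% = median of positive control wells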
E-selectin induc – E-selectin induction in HUVECs, primary screen, imaging, HUVEC, immunofluorescence imaging, single point. AID 686992, 2013. P16581. normalized: neutral wells 0, TNF-alpha wells 100. activation, % at 7.58 µM. 260,000 tested, 0.37% active;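 active = mean E-selectin-positive cell signal at least 10% of the positive control, reached in at least 60% of replicates, without over 20% cell loss; inconclusive = no rule given, readout overlaps actives, possibly toxicity-flagged; inactive = the rest, including those meeting only one limit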
Target sequence (P16581 whole entry, looked up): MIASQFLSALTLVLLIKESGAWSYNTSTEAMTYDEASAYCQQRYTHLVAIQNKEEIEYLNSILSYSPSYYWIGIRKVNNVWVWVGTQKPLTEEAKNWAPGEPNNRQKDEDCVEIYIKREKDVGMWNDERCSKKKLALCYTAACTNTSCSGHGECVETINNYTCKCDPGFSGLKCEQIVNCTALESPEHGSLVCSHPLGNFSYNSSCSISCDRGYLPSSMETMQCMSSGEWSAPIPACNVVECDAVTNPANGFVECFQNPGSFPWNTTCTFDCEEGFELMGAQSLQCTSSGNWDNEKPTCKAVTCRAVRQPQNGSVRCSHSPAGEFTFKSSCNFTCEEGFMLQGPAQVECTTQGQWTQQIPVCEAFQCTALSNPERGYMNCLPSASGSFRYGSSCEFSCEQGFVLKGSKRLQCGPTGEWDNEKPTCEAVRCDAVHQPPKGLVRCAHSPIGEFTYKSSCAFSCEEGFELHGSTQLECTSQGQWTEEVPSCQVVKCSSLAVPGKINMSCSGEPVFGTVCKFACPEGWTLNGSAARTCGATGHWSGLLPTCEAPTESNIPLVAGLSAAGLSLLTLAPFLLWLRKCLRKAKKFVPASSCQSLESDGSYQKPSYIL
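Test system: HUVEC; input: 3,000 HUVEC/well; measured by: immunofluorescence imaging; read-out: % PE-positive cells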
Active calls of the source: *; ? = inconclusive; nt = no result given; ! = not active in a repeat.

SMILES | C2C12 statin | DENV2 CPE rescue | E-selectin induc
C[C@@H]1CN([C@H](C)CO)C(=O)c2cc(NS(C)(=O)=O)ccc2O[C@H]1CN(C)C(=O)Nc1ccc2c(c1)OCO2 | -11.1 | -1.4 | 197.0*
Cc1ccc(S(=O)(=O)N(C)C[C@@H]2Oc3ccc(NS(=O)(=O)c4ccc(F)cc4)cc3C(=O)N([C@@H](C)CO)C[C@@H]2C)cc1 | 43.8 | 5.4 | -0.4
Cc1noc(C)c1S(=O)(=O)Nc1ccc2c(c1)CC(=O)N([C@H](C)CO)C[C@@H](C)[C@@H](CN(C)CC1CCCCC1)O2 | 58.0 | 5.3 | -0.1
CC1OC(CCc2cccc(Cl)c2)Cc2[nH]c(=S)[nH]c(=O)c21 (centres undefined) | nt | 39.8* | 0.6
CO[C@H]1CN(C)C(=O)c2ccc(NC(=O)NC(C)C)cc2OC[C@H](C)N(CCC(F)(F)F)C[C@H]1C | 2.0 | 54.6* | -0.2
Cc1noc(C)c1S(=O)(=O)N(C)C[C@@H]1Oc2ccc(NC(=O)C3CCCCC3)cc2CC(=O)N([C@H](C)CO)C[C@@H]1C | 1.5 | 5.4 | 0.2
O=C(Nc1ccc2c(c1)OCCO2)C1CCN(C(=O)c2ccc(Br)cc2)CC1 | 2.9 | nt | nt
CCC(=O)N1CC2(C1)[C@H](c1ccc(-c3ccc(F)cc3)cc1)[C@@H](CO)N2C(C)=O | nt | -11.7 | 0.1
CCCNC(=O)N(C)C[C@H]1Oc2cc(C#CC3CC3)ccc2S(=O)(=O)N([C@H](C)CO)C[C@H]1C | 4.6 | 12.9 | -0.1
O=C(Nc1ccc(S(=O)(=O)N2CCCCC2)cc1)c1ccco1 | -10.3 | -0.8 | nt
Cc1ccc(NC(=S)NCc2ccc3[nH]c4c(c3c2)CCCC4)cc1 | 1.0 | -6.9 | 0.1
O=S(=O)(N[C@H]1CC[C@@H](CCn2cc(-c3cccnc3)nn2)O[C@H]1CO)c1ccc(Cl)cc1 | -1.1 | 10.6 | -0.4
Cc1ccc(NC(=O)[C@H](NC(=O)[C@@H]2Cc3ccccc3CN2)c2ccccc2)cc1 | 3.2 | -7.2 | nt
C[C@@H]1CN([C@H](C)CO)C(=O)Cc2cc(NC(=O)Nc3ccc(F)cc3)ccc2O[C@@H]1CN(C)S(=O)(=O)c1cn(C)cn1 | -15.4 | nt | 84.8*
CC(C)C#Cc1cnc2c(c1)C(=O)N([C@@H](C)CO)C[C@@H](C)[C@H](CN(C)C(=O)Nc1ccccc1)O2 | 11.5 | -0.8 | -0.2
Cc1csc(NC(=O)COCC(=O)O)c1-c1nc2ccccc2s1 | nt | 1.4 | 0.2
CCOc1ccc(NC(=O)CC2C(=O)N(c3ccc(OC)cc3)C(=O)N2CCc2cccs2)cc1 (centres undefined) | nt | 96.3* | nt
CCN(C[C@H]1N[C@@](CC)(C(=O)OC)[C@H]2C(=O)N(C)C(=O)[C@@H]12)S(=O)(=O)c1ccc(C(F)(F)F)cc1 | 1.6 | 52.1* | nt
CCOC(=O)CCCNC(=O)CN1CCC(c2nc3ccccc3s2)CC1 | 1.6 | -2.8 | 1.6
COc1cc(-c2ccccc2)nc2ccccc12 | 95.3* | nt | nt
C[C@H]1CN([C@@H](C)CO)C(=O)Cc2cc(NC(=O)Nc3ccccc3)ccc2O[C@H]1CN(C)S(=O)(=O)c1cccs1 | -25.4 | 33.0* | -0.3
COC(=O)C1=C(C)N(Cc2ccc(F)cc2)C(=S)NC1c1cccc(F)c1 (centres undefined) | nt | 5.8 | -0.2
C[C@H](CO)N1C[C@H](C)[C@H](CN(C)S(=O)(=O)c2ccc(F)cc2)Oc2c(NC(=O)Nc3ccc4c(c3)OCO4)cccc2C1=O | -34.3 | ? | nt
Cc1noc(C)c1NC(=O)Nc1ccc2c(c1)CC(=O)N([C@H](C)CO)C[C@H](C)[C@@H](CN(C)S(=O)(=O)c1ccccc1)O2 | 7.9 | 6.4 | 3.2
COC(=O)c1cn(C[C@@H](Cc2ccccc2)NC(=O)Nc2ccccc2)nn1 | nt | -0.9 | nt
SMILES | C2C12 statin | DENV2 CPE rescue | E-selectin induc
COc1ccc(NC(=O)Nc2ccc3c(c2)C(=O)N([C@@H](C)CO)C[C@H](C)[C@H](CN(C)C)O3)cc1 | -21.2 | -5.1 | -7.7
CN1c2ccc(-c3ccc(F)cc3)cc2[C@H]2[C@H](CCN2C(=O)Cc2ccccn2)[C@@H]1CO | 34.1 | 1.2 | 0.1
O=[N+]([O-])c1ccc(N2CCN(c3ccc([N+](=O)[O-])cc3CO)CC2)c(CO)c1 | -43.2 | 8.0 | 45.1*
CC(=O)CSc1ccc(-c2nc3ccccc3[nH]2)cn1 | -70.3 | -10.1 | nt
C[C@@H]1CN([C@@H](C)CO)C(=O)c2ccccc2-c2ccccc2CO[C@H]1CN(C)C(=O)c1cc(Cl)cc(Cl)c1 | nt | -5.9 | 0.8
COc1ccc(NC(=O)Nc2ccc3c(c2)C(=O)N([C@@H](C)CO)C[C@@H](C)[C@H](CN(C)C(=O)Nc2ccc(F)cc2)O3)cc1 | -2.0 | 20.6* | -0.2
C[C@H](CO)N1C[C@H](C)[C@H](CN(C)Cc2ccc(C(=O)O)cc2)Oc2ccc(NS(=O)(=O)c3ccc(F)cc3)cc2CC1=O | -16.7 | 3.2 | 1.2
Cc1ccc(NC(=O)Cn2cccc2)c(Br)c1 | 3.3 | nt | nt
CC1(C)CC(NC(=O)CCC2CCCC2)CC(C)(C)N1 | 105.9* | nt | nt
COCc1cc(C)nc(Nc2ccccc2C)c1C#N | nt | -2.0 | nt
C[C@@H]1CN([C@H](C)CO)C(=O)c2cc(C#Cc3ccc(F)cc3)cnc2O[C@@H]1CN(C)CC1CC1 | -12.0 | 0.1 | 0.7
CN(C)CCCNc1oc(-c2ccccc2Cl)nc1S(=O)(=O)c1ccccc1 | -5.2 | 5.0 | 0.2
Cc1ccc(C)c(S(=O)(=O)N2CCCCC2CCNC(=O)C(=O)NCCc2ccco2)c1 (centres undefined) | 15.7 | 0.5 | 61.5*
Cc1cccn2c(=O)c(C=O)c(N3CC(C)OC(C)C3)nc12 (centres undefined) | nt | 7.9 | 2.4
CCS(=O)(=O)N1CC(=O)N2[C@@H](CO)[C@H](c3ccc(C#CCc4ccccc4)cc3)[C@@H]2C1 | nt | 1.5 | -0.2
C[C@H](CO)N1C[C@H](C)[C@H](CN(C)CC2CCCCC2)OCCCC[C@H](C)Oc2ccc(NS(=O)(=O)c3cn(C)cn3)cc2C1=O | -6.2 | -3.8 | 2.0
COc1ccccc1CNC(=O)C[C@@H]1C[C@H]2c3cc(NC(=O)CC4CC4)ccc3O[C@H]2[C@@H](CO)O1 | 9.3 | 5.0 | -0.2
COCC(=O)Nc1ccc2c(c1)[C@@H]1C[C@@H](CC(=O)O)O[C@@H](CO)[C@@H]1O2 | -1.8 | -0.4 | 1.2
O=C(O)CSC1CC(=O)N(c2ccc(Cl)c(Cl)c2)C1=O (centres undefined) | 137.6* | nt | nt
C[C@@H]1CCCCO[C@@H](CN(C)C(=O)c2ccccc2)[C@H](C)CN([C@@H](C)CO)C(=O)c2cc(NC(=O)Nc3ccc(F)cc3)ccc2O1 | nt | 9.4 | -0.1
C[C@@H]1CN([C@H](C)CO)C(=O)Cc2cc(NS(C)(=O)=O)ccc2O[C@H]1CN(C)Cc1ccc(C(=O)O)cc1 | -22.9 | 6.4 | -0.1
C[C@@H]1CN([C@H](C)CO)C(=O)c2cc(C#CCN(C)C)cnc2O[C@H]1CN(C)Cc1cccc(C(=O)O)c1 | nt | 30.3* | nt
COc1ccc(CCN2CC(C(=O)NCCc3ncccc3C)CCC2=O)cc1 (centres undefined) | -3.4 | 33.9* | 0.2
Cc1ccc([C@H]2C[C@H](n3cc(COC(=O)c4ccccc4)nn3)[C@@H](O)CN2C(=O)C2CCCCC2)cc1 | 4.9 | 52.1* | -0.2
CCC(c1nnnn1-c1c(C)cccc1C)N1CCN(C/C=C/c2ccccc2)CC1 (centres undefined) | 7.3 | 106.3* | 1.4
